# Reference: ChEMBL document CHEMBL1629475, “Synthesis of new chalcone derivatives containing a rhodanine-3-acetic acid moiety with potential anti-bacterial activity” (2010)
# Active and inactive are the calls of the source. The calls are words filed in the database; no cut-off is given here.
# Columns and labels:
# Staphylococcus aureus [1] = assay: Antibacterial activity against Staphylococcus aureus RN 4220 at 64 ug/ml; type: functional, organism-based
# Staphylococcus aureus [2] = assay: Antibacterial activity against Staphylococcus aureus RN 4220 after 20 hrs by twofold serial dilution technique; type: functional; conditions: RN 4220, 20 h
# How it was run: (§1)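 Inoculum was 10⁵ CFU/mL. MIC was read after 20 h at 37 °C. The MRSA and QRSA strains were multidrug-resistant clinical isolates. Oxacillin and norfloxacin served as positive controls.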
# Streptococcus mutans [3] = assay: Antibacterial activity against Streptococcus mutans KCTC 3065 after 20 hrs by twofold serial dilution technique; type: functional; conditions: KCTC 3065, 20 h
# How it was run: (§2)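 Inoculum was 10⁵ CFU/mL, and MIC was read after incubation at 37 °C for 20 h. Oxacillin and norfloxacin were the positive controls.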
# Streptococcus mutans [4] = assay: Antibacterial activity against Streptococcus mutans KCTC 3289 after 20 hrs by twofold serial dilution technique; type: functional; conditions: KCTC 3289, 20 h; how it was run: as §2
# Staphylococcus aureus [5] = assay: Antibacterial activity against Staphylococcus aureus KCTC 209 at 64 ug/ml; type: functional, organism-based
# Staphylococcus aureus [6] = assay: Antibacterial activity against Staphylococcus aureus KCTC 503 at 64 ug/ml; type: functional, organism-based
# Streptococcus mutans [7] = assay: Antibacterial activity against Streptococcus mutans KCTC 3289 at 64 ug/ml; type: functional, organism-based
# Escherichia coli [8] = assay: Antibacterial activity against Escherichia coli 1924 after 20 hrs by twofold serial dilution technique; type: functional; conditions: Escherichia coli, 1924, 20 h; how it was run: as §1
# Staphylococcus aureus [9] = assay: Antibacterial activity against Staphylococcus aureus KCTC 209 after 20 hrs by twofold serial dilution technique; type: functional; conditions: KCTC 209, 20 h; how it was run: as §1
# Escherichia coli [10] = assay: Antibacterial activity against Escherichia coli 1924 at 64 ug/ml; type: functional, organism-based
# Escherichia coli [11] = assay: Antibacterial activity against Escherichia coli 1356 after 20 hrs by twofold serial dilution technique; type: functional; conditions: Escherichia coli, 1356, 20 h; how it was run: as §1
# Staphylococcus aureus [12] = assay: Antibacterial activity against Staphylococcus aureus KCTC 503 after 20 hrs by twofold serial dilution technique; type: functional; conditions: KCTC 503, 20 h; how it was run: as §1
# Streptococcus mutans [13] = assay: Antibacterial activity against Streptococcus mutans KCTC 3065 at 64 ug/ml; type: functional, organism-based
# Escherichia coli [14] = assay: Antibacterial activity against Escherichia coli 1356 at 64 ug/ml; type: functional, organism-based
# Staphylococcus aureus [15] = assay: Antibacterial activity against Staphylococcus aureus QRSA CCARM 3519 after 20 hrs by twofold serial dilution technique; type: functional; conditions: QRSA CCARM 3519, 20 h; how it was run: as §1
# Staphylococcus aureus [16] = assay: Antibacterial activity against Staphylococcus aureus MRSA CCARM 3167 after 20 hrs by twofold serial dilution technique; type: functional; conditions: MRSA CCARM 3167, 20 h; how it was run: as §1
# Staphylococcus aureus [17] = assay: Antibacterial activity against Staphylococcus aureus QRSA CCARM 3505 after 20 hrs by twofold serial dilution technique; type: functional; conditions: QRSA CCARM 3505, 20 h; how it was run: as §1
# Staphylococcus aureus [18] = assay: Antibacterial activity against Staphylococcus aureus MRSA CCARM 3506 after 20 hrs by twofold serial dilution technique; type: functional; conditions: MRSA CCARM 3506, 20 h; how it was run: as §1
Compound,MIC (Staphylococcus aureus [2]) [µg/mL],MIC (Streptococcus mutans [3]) [µg/mL],MIC (Streptococcus mutans [4]) [µg/mL],MIC (Escherichia coli [8]) [µg/mL],MIC (Staphylococcus aureus [9]) [µg/mL],MIC (Escherichia coli [11]) [µg/mL],MIC (Staphylococcus aureus [12]) [µg/mL],MIC (Staphylococcus aureus [15]) [µg/mL],MIC (Staphylococcus aureus [16]) [µg/mL],MIC (Staphylococcus aureus [17]) [µg/mL],MIC (Staphylococcus aureus [18]) [µg/mL],Activity (Staphylococcus aureus [1]),Activity (Staphylococcus aureus [5]),Activity (Staphylococcus aureus [6]),Activity (Streptococcus mutans [7]),Activity (Escherichia coli [10]),Activity (Streptococcus mutans [13]),Activity (Escherichia coli [14])
O=C(O)CN1C(=O)/C(=C\c2ccc(/C=C/C(=O)c3ccccc3Cl)cc2)SC1=S,> 64,> 64,> 64,> 64,> 64,> 64,> 64,–,–,–,–,inactive,inactive,inactive,inactive,inactive,inactive,inactive
O=C(O)CN1C(=O)/C(=C\c2ccc(/C=C/C(=O)c3ccc([N+](=O)[O-])cc3)cc2)SC1=S,4,8,8,> 64,4,> 64,4,4,4,4,4,–,–,–,–,inactive,–,inactive
O=C(O)CN1C(=O)/C(=C\c2ccc(/C=C/C(=O)c3ccc(Cl)cc3Cl)cc2)SC1=S,2,2,2,> 64,2,> 64,2,2,2,2,2,–,–,–,–,inactive,–,inactive
O=C(O)CN1C(=O)CSC1=S [RHODANINE-3-ACETIC ACID],> 64,> 64,> 64,> 64,> 64,> 64,> 64,–,–,–,–,inactive,inactive,inactive,inactive,inactive,inactive,inactive
O=C(O)CN1C(=O)/C(=C\c2ccc(/C=C/C(=O)c3ccccc3F)cc2)SC1=S,> 64,> 64,> 64,> 64,> 64,> 64,> 64,–,–,–,–,inactive,inactive,inactive,inactive,inactive,inactive,inactive

# The next lines start with results.
MIC (Staphylococcus aureus [2]) [µg/mL],MIC (Streptococcus mutans [3]) [µg/mL],MIC (Streptococcus mutans [4]) [µg/mL],MIC (Escherichia coli [8]) [µg/mL],MIC (Staphylococcus aureus [9]) [µg/mL],MIC (Escherichia coli [11]) [µg/mL],MIC (Staphylococcus aureus [12]) [µg/mL],MIC (Staphylococcus aureus [15]) [µg/mL],MIC (Staphylococcus aureus [16]) [µg/mL],MIC (Staphylococcus aureus [17]) [µg/mL],MIC (Staphylococcus aureus [18]) [µg/mL],Compound,Activity (Staphylococcus aureus [1]),Activity (Staphylococcus aureus [5]),Activity (Staphylococcus aureus [6]),Activity (Streptococcus mutans [7]),Activity (Escherichia coli [10]),Activity (Streptococcus mutans [13]),Activity (Escherichia coli [14])
> 64,> 64,> 64,> 64,> 64,> 64,> 64,–,–,–,–,O=C(O)CN1C(=O)/C(=C\c2ccc(/C=C/C(=O)c3ccccc3Br)cc2)SC1=S,inactive,inactive,inactive,inactive,inactive,inactive,inactive
4,4,4,> 64,4,> 64,4,4,4,4,4,O=C(O)CN1C(=O)/C(=C\c2ccc(/C=C/C(=O)c3ccc(Br)cc3)cc2)SC1=S,–,–,–,–,inactive,–,inactive
4,4,4,> 64,4,> 64,4,4,4,4,4,O=C(O)CN1C(=O)/C(=C\c2ccc(/C=C/C(=O)c3ccc(F)cc3)cc2)SC1=S,–,–,–,–,inactive,–,inactive
4,4,4,> 64,4,> 64,4,4,4,4,4,O=C(O)CN1C(=O)/C(=C\c2ccc(/C=C/C(=O)c3ccc(Cl)cc3)cc2)SC1=S,–,–,–,–,inactive,–,inactive
8,8,8,> 64,8,> 64,8,8,8,8,8,O=C(O)CN1C(=O)/C(=C\c2ccc(/C=C/C(=O)c3cccc(Br)c3)cc2)SC1=S,–,–,–,–,inactive,–,inactive
8,8,8,> 64,8,> 64,8,8,8,8,8,COc1cccc(C(=O)/C=C/c2ccc(/C=C3/SC(=S)N(CC(=O)O)C3=O)cc2)c1,–,–,–,–,inactive,–,inactive
